Experimental data as given in PubChem BioAssay AID2247 (Johns Hopkins Ion Channel Center, 2010).
In all, about 300,000 compounds went through this assay and about 1,200 (0.4%) were called active.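 How the source made its calls: active means B-score over 3 SD under the library average, no early fluorescence shift, positive overall ratio signal; inactive means the rest.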 Shown is part of a subset that was picked to be rich in actives.

target: Short transient receptor potential channel 4 (Mus musculus) (UniProt Q9QUQ5); experiment: blockers of DAMGO-evoked TRPC4 calcium flux – Fluo4 calcium, HEK293 TRPC4beta/mu-opioid cells, primary screen (AID 2247); settings: at 10 µM; stronger effect = lower value
Sequence (Q9QUQ5 whole entry, looked up): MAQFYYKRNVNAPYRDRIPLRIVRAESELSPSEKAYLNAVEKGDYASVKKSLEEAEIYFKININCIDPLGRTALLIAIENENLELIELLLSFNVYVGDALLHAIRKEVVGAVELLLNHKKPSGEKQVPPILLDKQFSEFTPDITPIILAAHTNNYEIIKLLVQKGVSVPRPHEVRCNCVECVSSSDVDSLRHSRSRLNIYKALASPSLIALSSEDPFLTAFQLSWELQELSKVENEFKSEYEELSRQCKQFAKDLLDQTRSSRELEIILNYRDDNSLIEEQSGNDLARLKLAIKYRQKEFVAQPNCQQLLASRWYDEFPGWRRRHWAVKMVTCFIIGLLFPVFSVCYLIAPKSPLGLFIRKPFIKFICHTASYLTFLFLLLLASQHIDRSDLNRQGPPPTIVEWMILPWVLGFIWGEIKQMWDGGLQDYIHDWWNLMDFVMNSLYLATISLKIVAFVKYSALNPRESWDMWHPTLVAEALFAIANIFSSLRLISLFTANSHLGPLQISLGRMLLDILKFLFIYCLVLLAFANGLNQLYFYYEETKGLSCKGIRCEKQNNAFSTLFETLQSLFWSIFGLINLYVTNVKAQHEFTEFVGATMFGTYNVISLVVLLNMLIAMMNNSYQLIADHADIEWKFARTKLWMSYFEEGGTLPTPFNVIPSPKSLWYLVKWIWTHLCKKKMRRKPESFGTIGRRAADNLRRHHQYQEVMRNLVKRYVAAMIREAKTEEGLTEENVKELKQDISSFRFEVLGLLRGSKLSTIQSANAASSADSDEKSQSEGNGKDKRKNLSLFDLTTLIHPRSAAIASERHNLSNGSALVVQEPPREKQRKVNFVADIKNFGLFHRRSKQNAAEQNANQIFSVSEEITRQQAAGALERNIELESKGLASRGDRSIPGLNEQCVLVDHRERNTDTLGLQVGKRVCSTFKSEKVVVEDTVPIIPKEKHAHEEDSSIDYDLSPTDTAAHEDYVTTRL
In short: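 material = TRPC4beta/mu-opioid receptor HEK293 cell line | probe or stimulus = sequential submaximal and maximal DAMGO stimulation | compound dosing = one concentration per compound | measured by = Fluo4 Ca2+ flux fluorescence | evaluation = integrated fluorescence ratio relative to baseline, converted to per-well B score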

Row | SMILES | B-score
1 | COc1ccc(-c2cc(C(=O)N(C)Cc3ccccc3)c3ccccc3n2)cc1 | inactive
2 | CC(=O)Oc1ccc(NC(=O)CCC2CCCCC2)c(C(=O)O)c1 | -6 (active)
3 | COc1ccc(NC(=O)NC2CC3CCCC(C2)N3Cc2ccccc2)cc1 (configuration not stated) | inactive
4 | CC(C)n1c(NCc2c[nH]c3ccccc23)nc2ccccc21 | -8 (active)
5 | O=C(O)CCn1cc(/C=C/C(=O)c2ccc(Cl)cc2)c(-c2cccc(Br)c2)n1 | -6 (active)
6 | CC(C)c1nc(N2CCOCC2)c(C#N)c2c1COC(C)(C)C2 | inactive
7 | Clc1ccc(-c2ncc3ccccn23)c(Cl)c1 | inactive
8 | CC(=O)NC1CC2CCCC(C1)N2CC(=O)Nc1ccccc1 (configuration not stated) | inactive
9 | COc1ccc(-c2n[nH]c(C)c2-c2ccccc2OC)c(O)c1 | -6 (active)
10 | N#Cc1c(-c2ccccc2)nc(SCc2cccc(C(F)(F)F)c2)[nH]c1=O | inactive
11 | CCCc1cc(=O)[nH]c(SCC(=O)Nc2sc3c(c2C#N)CCCC3)n1 | -6 (active)
12 | COc1cc(N2CCCC2)c(OC)cc1/C=C(/C#N)c1cccc(Br)c1 | inactive
13 | Nc1ccc(Cl)c(S(=O)(=O)Nc2ccccc2Cl)c1 | inactive
14 | CCCCCCCCCCOC(=O)Cn1c(COc2cccc(OC)c2)[n+](C)c2ccccc21 | -6 (active)
15 | CC1(C)OC(=O)C(=CSc2ccc(C(C)(C)C)cc2)C(=O)O1 | inactive
16 | N#Cc1c(NC(=O)CCCl)sc2c1CCCCC2 | inactive
17 | CCOC(=O)C1CCN(Cc2ccc(-c3ccccc3)cc2)CC1 | inactive
18 | CC1CN(CCCOc2ccccc2-c2ccccc2)CC(C)O1 (configuration not stated) | inactive
19 | CCc1nc(SCC(=O)Nc2ccccc2OC)n[nH]1 | inactive
20 | Cc1ccc(OCC(=O)NNC(=S)NCc2ccccc2)cc1 | inactive
21 | O=C(COC(=O)c1ccc(F)cc1)NCCCc1ccccc1 | inactive
22 | COc1ccc(C(=O)Nc2ccc(-n3nncc3C(C)(C)C)cc2)cc1 | inactive

Row | SMILES | B-score
23 | Cc1nc2c(c(C)nn2-c2ccccc2)c(C)c1C | inactive
24 | OCC1(CCc2ccccc2)CCN(Cc2ccc3nsnc3c2)CC1 | -7 (active)
25 | N=c1c2c3c(sc2ncn1N)CCCC3 | inactive
26 | O=[N+]([O-])c1ccccc1S(=O)(=O)Nc1cccc2cccnc12 | inactive
27 | CCN(CC)S(=O)(=O)c1ccc(Cl)c(C(=O)NCCN2CCOCC2)c1 | inactive
28 | CSc1ccc(/C=N\NC(=O)CC(=O)NC(C)C)cc1 | -8 (active)
29 | CC(C)n1c(-c2cccs2)nc2ccccc21 | inactive
30 | Cc1ccc(CN(C(=O)c2sc3ccccc3c2Cl)C2CCS(=O)(=O)C2)cc1 (configuration not stated) | inactive
31 | CC(C)(O)C#Cc1ccc(CN2CCC(CO)(CCc3ccccc3)CC2)cc1 | inactive
32 | Nc1nc(-c2ccccc2)cc(-c2ccccc2)n1 | inactive
33 | O=C(Nc1cccc(S(=O)(=O)NC2=NCCC2)c1)C1CCCCC1 | inactive
34 | O=C(NNC(=S)NCc1ccccc1)c1ccc(OC(F)F)cc1 | inactive
35 | CC(C)Oc1ccc(CCC(=O)NNC(=S)NCc2ccccc2)cc1 | -6 (active)
36 | Cn1c(C(=O)N2CCCC(C(=O)NCc3ccccc3)C2)cc2sccc21 (configuration not stated) | inactive
37 | O=C(O)c1ccccc1C(=O)NC1=NN(c2ccccc2)CC1 | inactive
38 | O=C(COC(=O)/C=C/c1cccc(Cl)c1)NCCc1ccccc1 | inactive
39 | COc1ccc(N(Cc2cc3ccc(C)cc3[nH]c2=O)S(=O)(=O)c2ccccc2)cc1 | inactive
40 | CCC(C)OC(=O)C(C)Oc1ccc(-c2ccccc2)cc1 (configuration not stated) | inactive
41 | CC(=O)Nc1ccc(S(=O)(=O)Oc2ccc(Br)cc2C(=S)N2CCOCC2)cc1 | inactive
42 | COc1ccc(N(CC(=O)Nc2cc(OC)cc(OC)c2)S(=O)(=O)c2c(C)n[nH]c2C)cc1 | inactive
43 | CC(C)(C)c1cc2cccnc2n1Cc1cccc(F)c1 | -6 (active)
44 | CCc1ccc2oc(=O)cc(CN3CCCCC3C)c2c1 (configuration not stated) | inactive

Row | SMILES | B-score
45 | Cc1ccc(-n2c(C)cc(C(=O)CSc3nnc4ccccn34)c2C)cc1 | inactive
46 | CCOC(=O)/C(C#N)=C/c1cn(CCC(=O)O)nc1-c1ccc(Br)cc1 | inactive
47 | Cc1nc2ccccc2n1C(=O)N1CCOCC1 | inactive
48 | CC1(C)S[C@@H]2[C@H](NC(=O)COc3ccccc3)C(=O)N2C1C(=O)OCc1ccccc1 (some centres not stated) | inactive
49 | N#Cc1c(NC(=O)C2CCCO2)sc2c1CCCCC2 (configuration not stated) | inactive
50 | CC(=O)Nc1ccc(NC(=O)C2CCCN2S(=O)(=O)c2cccc(C(F)(F)F)c2)cc1 (configuration not stated) | inactive
51 | COc1ccc(CCN(C)C(=O)C2CCCN(Cc3ccc(OC)c(OC)c3)C2)cc1OC (configuration not stated) | inactive
52 | N#Cc1cccc(Nc2c3c(nc4ccccc24)CCCC3)c1 | inactive
53 | CCC1(c2ccccc2)NC(=O)N(CC(=O)c2ccc3c(c2)OCO3)C1=O (configuration not stated) | inactive
54 | Nc1ccc(C(=O)N2CCN(S(=O)(=O)c3ccc(Cl)cc3)CC2)cc1[N+](=O)[O-] | inactive
55 | Cc1ccccc1N(C(=O)Cc1cccs1)C(C(=O)NC1CCCCC1)c1cn(C)nc1C (configuration not stated) | inactive
56 | NS(=O)(=O)c1ccc(CCNc2nc(C(F)(F)F)nc3ccccc23)cc1 | inactive
57 | Cc1cc(CNC(=O)c2cccc([N+](=O)[O-])c2)c2ccccc2n1 | inactive
58 | O=C(O)c1n[nH]nc1-c1ccccc1 | inactive
59 | CN(C)CCN(C(=O)C1CCCCC1)c1nc2cc3c(cc2s1)OCO3 | -6 (active)
60 | COc1cc(C(F)(F)F)nc2c(Br)c(C(C)(C)C)nn12 | -6 (active)
61 | CCCC(=O)C1CCN(Cc2ccccc2)CC1 | inactive
62 | O=C(Cn1ncc2c3ccccc3n(Cc3ccccc3)c2c1=O)NCc1ccccn1 | inactive
63 | Cc1[nH]n(C)c(=O)c1C(=O)c1c(-c2c(Cl)cccc2Cl)noc1C | -6 (active)
64 | COc1ccc(CCN(C)CCN2C(=O)c3ccccc3C2=O)cc1OC | -8 (active)
65 | O=C(Nc1ccc(N2CCCCC2)cc1)c1cc(S(=O)(=O)N2CCOCC2)ccc1F | inactive
66 | C[N+](C)(C)CCOP(=O)([O-])OC[C@H](O)CO | inactive

Row | SMILES | B-score
67 | N#CCCCn1c(O)c(N=NC(=O)C(O)c2ccccc2)c2ccccc21 (configuration not stated) | inactive
68 | Cc1c(Cl)c([N+](=O)[O-])nn1CC(=O)NCCCN1CCOCC1 | inactive
69 | CCCCn1c(N)c(N(CCOC)C(=O)c2cccc(S(=O)(=O)N3CCCCC3)c2)c(=O)[nH]c1=O | inactive
70 | O=C(COc1ccccc1Cl)Nc1ccccc1C(=O)NC1CC1 | inactive
71 | c1ccc(-c2ccccc2OCCN2CCCCC2)cc1 | inactive
72 | Cc1ccc(S(=O)(=O)CC(=O)Nc2sc(C)c(C)c2C(N)=O)cc1 | inactive
73 | Cc1ccc(Cn2nnc3c(=O)[nH]c(C4CCN(S(=O)(=O)/C=C/c5ccccc5)CC4)nc32)cc1 | inactive
74 | Cn1c(=O)[nH]c(=O)c2c1nc(NCCCn1ccnc1)n2Cc1cccc(Br)c1 | inactive
75 | COc1ccc(Nc2cc(Sc3ccc(OC)cc3)ncn2)cc1 | inactive
76 | CC1CCN(CCCn2c(SCC(=O)NC3CCCC3)nc3ccccc3c2=O)CC1 | inactive
77 | N/C(=N\OC(=O)Nc1ccccc1)c1ccno1 | inactive
78 | O=C(Nc1nnc(C2=COCCO2)o1)c1ccc([N+](=O)[O-])s1 | inactive
79 | Cc1ccc(CSc2nc(-c3ccccc3)c(C#N)c(=O)[nH]2)cc1 | -6 (active)
80 | O=[N+]([O-])c1ccccc1Nc1ccc(O)cc1 | -6 (active)
81 | CCCCCCCCCOC1OC(CO)C(O)C(O)C1NC(C)=O (configuration not stated) | inactive
82 | N#Cc1c(-c2ccccc2)nc(SCc2ccc([N+](=O)[O-])cc2)[nH]c1=O | inactive
83 | Cc1ccc(S(=O)(=O)N2CCC(C)CC2)cc1C(=O)NCc1ccccn1 | inactive
84 | COn1c(-c2ccc(Cl)cc2Cl)nc2ncccc21 | inactive
85 | CCOC(=O)N1CCN(S(=O)(=O)N2CCCC(C(=O)NCCCN3CCC(C)CC3)C2)CC1 (configuration not stated) | inactive
86 | COC(=O)c1onc(-c2c(OC)cc(OC)cc2OC)c1C(=O)OC | inactive
87 | CCC(O)C1CCN(Cc2cn(-c3ccc(OC)cc3)nc2-c2cccc(F)c2)CC1 (configuration not stated) | -8 (active)
88 | COc1cc(CN2CCCC(C(=O)c3ccc(SC)cc3)C2)cc(Cl)c1O (configuration not stated) | inactive

Row | SMILES | B-score
89 | CC1CCCCC1NC(=O)/C(C#N)=C/C=C/c1ccccc1[N+](=O)[O-] (configuration not stated) | inactive
90 | CC1CCCN(CCOCCOc2ccccc2-c2ccccc2)C1 (configuration not stated) | -7 (active)
91 | CCN(CC)CCN(C(=O)c1cc(Cl)sc1Cl)c1nc2cc3c(cc2s1)OCO3 | inactive
92 | Cn1ncc(Br)c1C(=O)NC1CCCC1 | inactive
93 | CC1(C)OC(=O)C(=CNC(CO)C(=O)O)C(=O)O1 (configuration not stated) | inactive
94 | O=C(CCN1CCc2ccccc2C(O)(c2ccccc2)C1)c1ccc2c(c1)OCCO2 (configuration not stated) | -7 (active)
95 | Cc1cccc(NS(=O)(=O)c2ccc(C)c(C(N)=O)c2)c1 | inactive
96 | Cc1cc(N/N=C/c2ccccc2F)c2ccccc2n1 | -8 (active)
97 | O=C(O)C(F)(F)C(NCc1ccccc1)c1ccccc1 (configuration not stated) | inactive
98 | Cc1cc(C)n2nc(C(=O)OCC(=O)N(CCC#N)c3ccc(F)cc3)nc2n1 | inactive
99 | COc1cccc2cc(C(N)=O)/c(=N\NC(=O)c3ccccc3)oc12 | -6 (active)
100 | Cc1cccc(C2C3=C(CCCC3=O)N=C3c4ccccc4C(=O)C32)c1 (configuration not stated) | inactive
101 | COc1ccccc1C(=O)N(Cc1ccc(C)o1)C1CCS(=O)(=O)C1 (configuration not stated) | inactive
102 | Cc1sc(NC(=O)C2C3CCC(O3)C2C(=O)O)c(C(=O)OC(C)C)c1-c1ccc(Cl)cc1 (configuration not stated) | inactive
103 | CCc1ccc(C(CNc2nc(C(F)(F)F)nc3ccccc23)N(C)C)cc1 (configuration not stated) | -7 (active)
104 | COc1ccc(OC)c(C(C)NC(=S)Nc2ccc(S(=O)(=O)Nc3ncccn3)cc2)c1 (configuration not stated) | inactive
105 | COc1cc(CNC2CCCCC2)c(Br)cc1OC1CCCC1 | inactive
106 | CCOc1ccc(C(=O)Nc2ccc(CN3CCOCC3)cc2)cc1Cl | inactive
107 | CCc1ccc(C(=O)COC(=O)c2ccco2)cc1 | inactive
